Measured values from different studies.
Lines come from different studies, so protocols differ.
Target: Cyclin-dependent kinase 11A (CDK11A, Homo sapiens, UniProt Q9UQ88)
One construct used (Q9UQ88 1-783): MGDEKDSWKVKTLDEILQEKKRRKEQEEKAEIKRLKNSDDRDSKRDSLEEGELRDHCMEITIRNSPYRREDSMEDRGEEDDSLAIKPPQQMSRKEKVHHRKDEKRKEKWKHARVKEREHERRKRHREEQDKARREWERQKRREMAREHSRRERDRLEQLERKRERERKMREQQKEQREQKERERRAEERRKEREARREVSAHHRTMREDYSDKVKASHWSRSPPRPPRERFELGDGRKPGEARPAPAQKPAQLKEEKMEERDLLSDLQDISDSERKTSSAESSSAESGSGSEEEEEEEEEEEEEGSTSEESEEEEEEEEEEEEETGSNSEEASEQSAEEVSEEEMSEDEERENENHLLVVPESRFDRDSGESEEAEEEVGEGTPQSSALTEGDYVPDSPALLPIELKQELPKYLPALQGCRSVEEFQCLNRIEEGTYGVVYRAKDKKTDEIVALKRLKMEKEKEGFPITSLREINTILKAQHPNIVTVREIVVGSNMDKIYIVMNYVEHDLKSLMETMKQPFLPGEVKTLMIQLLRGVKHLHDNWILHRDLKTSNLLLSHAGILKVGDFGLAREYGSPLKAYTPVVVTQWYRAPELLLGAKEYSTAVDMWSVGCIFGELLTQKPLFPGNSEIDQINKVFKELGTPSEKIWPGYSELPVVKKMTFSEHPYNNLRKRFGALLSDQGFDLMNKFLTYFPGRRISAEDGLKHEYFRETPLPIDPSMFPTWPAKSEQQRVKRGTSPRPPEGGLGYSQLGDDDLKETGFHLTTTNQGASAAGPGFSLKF

C=CC(=O)N1CCC(C(=O)NCC(=O)N2CCN(c3nc(-c4cnc(N)nc4C(F)F)nc(N4CCOCC4)n3)CC2)CC1 — remaining binding (binding; competition with immobilised ligand; 1 µM): 97%
Cc1cnn2ncc(-c3ccnc(N(C)C)n3)c2c1 — remaining binding (binding; 1 µM): 100%
CSc1cccnc1N1CCN(Cc2nc3ccccc3[nH]2)CC1 — remaining binding (binding; competition with immobilised ligand; 1 µM): 100%
O=C(Nc1c[nH]nc1C(=O)NC1CCNCC1)c1cc(F)cc(F)c1 — remaining binding (binding; competition with immobilised ligand; 1 µM): 100%
N[C@@H]1CCN(c2nccc(-c3cnn4ncccc34)n2)C1 — remaining binding (binding; 1 µM): 98%
Cc1cnc(Nc2ccc(C(=O)N3CCC(N4CCCC4)CC3)cc2)nc1-c1cc2ccccc2s1 — remaining binding (binding; competition with immobilised ligand; 1 µM): 100%
NS(=O)(=O)c1cc(NC(=O)C2(c3ccccc3Cl)CC2)ccc1Oc1cccc(Cl)c1 — remaining binding (binding; competition with immobilised ligand; 1 µM): 73%
COc1ncc2cc3ccccc3nc2c1C#N — remaining binding (binding; competition with immobilised ligand; 5 µM): 93%
CC(=O)N1CCC(c2ccc(C(=O)NC3=NCCN3)cc2C(F)(F)F)CC1 — remaining binding (binding; competition with immobilised ligand; 1 µM): 100%
COc1ccnn2ncc(-c3ccnc(N(C)C)n3)c12 — remaining binding (binding; 1 µM): 100%
c1cncc(-c2cccc(Nc3nccc(NC4CCCCC4)n3)c2)c1 — remaining binding (binding; competition with immobilised ligand; 10 µM): 98%
CNC(=O)Nc1ccc2c(c1)[C@@]1(CC2)OC(=O)N(CC(=O)N(Cc2ccc(F)cc2)[C@@H](C)C(F)(F)F)C1=O — remaining binding (binding; competition with immobilised ligand; 1 µM): 94%
CN(c1nccc(-c2cnn3ncccc23)n1)C1CC1 — remaining binding (binding; 1 µM): 100%
O=C(NCCCN1CCOCC1)c1ccc(Nc2ncc(Cl)c(-c3ccc(Cl)s3)n2)cc1 — remaining binding (binding; competition with immobilised ligand; 1 µM): 23%
F[C@@H]1CCN(c2nccc(-c3cnn4ncccc34)n2)C1 — remaining binding (binding; 1 µM): 100%
O=C(c1ccc(Nc2ncc(Cl)c(-c3cc4ccccc4s3)n2)cc1)N1CCC(N2CCCC2)CC1 — remaining binding (binding; competition with immobilised ligand; 1 µM): 85%
Cn1cc(Cl)c2c(Oc3c(F)cc(Nc4cc(Cl)nc(N)n4)cc3F)ccnc21 — remaining binding (binding; competition with immobilised ligand; 0.1 µM): 100%
CNC(=O)[C@@H]1CC[C@@H](n2c(-c3ccc4cnccc4c3)nc3ccc(C(=O)NCc4cccc(C(N)=O)c4)cc32)C1 — remaining binding (binding; competition with immobilised ligand; 1 µM): 100%
CCC(=O)N[C@H]1CC[C@@H](C(=O)N(C)c2ccc(-c3nc4ccccc4o3)cc2)C1 — remaining binding (cell-free assay; competition with immobilised ligand; 1 µM): 97%
C[C@H]1CCN(c2nccc(-c3cnn4ncccc34)n2)C1 — remaining binding (binding; 1 µM): 81%
COc1cnc(Nc2cccc(S(N)(=O)=O)c2)nc1N1CCN(c2ccccc2)C(=O)C1 — remaining binding (binding; competition with immobilised ligand; 1 µM): 100%
